Only some compounds are listed: those with a hit (about 2.9% of all), similar ones and a draw of the others.
TRPC6 activator – activators of mouse TRPC6 channel; Q61143; HEK293-TRPC6 membrane potential dye fluorescence; stronger effect = higher value; B-score at 10 µM; 0.13% of 310,000 active; AID 2550;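 active = B-score of the integrated fluorescence ratio above library mean plus 3 SD, and starting fluorescence ratio within library mean plus 5 SD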;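 note: higher score means more depolarization so channel activation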
Kir21 inh – blocks the mouse Kir2.1 inward-rectifier potassium channel | HEK293-Kir2.1, FluxOR thallium flux fluorescence; stronger effect = lower value | B-score at 10 µM | P35561 | 0.85% of 310,000 active;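 active = fluorescence ratio B-score at or below minus 3 SD of library scores, with starting-brightness B-score within 2 SD, cut at about -4.2 in these data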;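 note: channel flux triggered by added potassium and thallium sulfate stimulus; B-score of peak minus minimum fluorescence over baseline after thallium stimulus; more negative B-score means stronger Kir2.1 block with less thallium influx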
TRPC4 agonist – TRPC4 (mouse) channel activation; HEK293 TRPC4beta/mu-opioid, Fluo4 calcium fluorescence; stronger effect = higher value; B-score at 10 µM; 0.49% of 310,000 active; AID 2237;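 active = B-score above 5 SD of library B-scores, and initial fluorescence ratio not above library mean plus 5 SD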;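 note: positive B-score marks a calcium rise read as TRPC4 activation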
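Material: HEK293 stable line with TRPC4beta plus mu-opioid receptor; technique: Fluo4 calcium-sensitive dye fluorescence, kinetic, 1 Hz baseline; timing: Fluo4 dye loading 45 min at room temperature, 110 s recording; controls: assay buffer as low control, maximal DAMGO as high control; read-out: integrated baseline-normalised fluorescence ratio, converted to per-well B score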
TRPC4 block – TRPC4 (mouse) channel inhibition. Q9QUQ5. HEK293 TRPC4beta/mu-opioid, DAMGO-evoked Fluo4 calcium flux; stronger effect = lower value. B-score at 10 µM. 0.39% of 300,000 active. AID 2247;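 active = B-score over 3 SD under the library average, no early fluorescence shift, positive overall ratio signal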
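System: stable TRPC4beta/mu-opioid receptor HEK293 cells; Dosing: single-point compound dosing; Measured by: Fluo4 Ca2+ flux fluorescence; Read-out basis: per-well B score of integrated baseline-normalized Fluo4 ratio.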
TRPC6 inh – blocks the mouse TRPC6 cation channel. 1.1% of 310,000 active. Q61143. HEK293-TRPC6, membrane potential dye, ACh-evoked depolarization; stronger effect = lower value. B-score at 10 µM. AID 2553;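 active = B-score under library mean minus 3 SD, initial fluorescence not abnormally high, positive integrated signal ratio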;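 note: B-score derived from integrated fluorescence ratio over the kinetic read; more negative B-score means stronger inhibition of depolarization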
TRPC4 PAM – allosterically enhances the mouse TRPC4 cation channel; Q9QUQ5; HEK293 TRPC4beta/mu-opioid, DAMGO EC20, Fluo-4 Ca2+ flux; stronger effect = higher value; AID 2227; 0.42% of 310,000 active; B-score at 10 µM;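 active = B-score of calcium response area above 5 SD of library B-scores, with initial fluorescence ratio within 5 SD of library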;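 note: B-score of integrated fluorescence ratio over time as area under calcium response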
The depositor's hits bear a star; i = inactive.

SMILES	TRPC6 activator	Kir21 inh	TRPC4 agonist	TRPC4 block	TRPC6 inh	TRPC4 PAM
O=C(CN1C(=O)c2ccccc2C1=O)OCC(=O)c1ccccc1	i	0.53	i	i	i	i
CCc1ccc(CNC(=O)C2CCN(S(=O)(=O)N3CCC4(CC3)OCCO4)CC2)cc1	i	-0.22	i	i	i	i
CC1=C(C)CC(C(=O)N2CCN(C/C=C/c3ccccc3)CC2)C(C(=O)O)C1 (stereo not given)	i	1.6	i	i	i	i
COc1cc(NC(C)CCCN)c2ncccc2c1Oc1ccccc1 (stereo not given)	i	-2.4	83*	i	i	i
CN1CCN(c2ccccc2NC(=O)c2sc3ccccc3c2Cl)CC1	i	-0.03	i	i	i	i
CC1(CCC(=O)N2CCCC(Nc3ccc(F)cc3)C2)CC1 (stereo not given)	i	-6.1*	i	i	i	i
Cc1ccc(C)c(OCCC(=O)NCCc2ccc(Cl)cc2)c1	i	-0.52	i	i	i	i
CCN1/C(=C/c2ccc3ccccc3[n+]2CC)C=Cc2ccccc21	i	-13*	i	i	i	i
O=C(Cc1ccc(Br)cc1)N1CCN(C(=O)c2ccco2)CC1	i	1.3	i	i	i	i
CCOCCCNC(=O)c1ccc(OC2CCN(C(C)=O)CC2)c(OC)c1	i	1.7	i	i	i	i
CCC(=O)c1ccc(N2CCN(C(=O)c3ccccc3Br)CC2)c(F)c1	i	-1.2	i	i	i	28*
O=C(NN1CC(C(=O)OCc2ccc(Cl)cc2Cl)CC1=O)c1ccccc1 (stereo not given)	i	0.75	i	i	i	i
CCc1ccccc1Nc1nc2ccccc2[nH]1	i	0.05	i	-5*	i	i
Cc1cc(C(C)(C)C)cc(S(=O)(=O)Nc2cccc(C(=O)O)c2)c1C	i	-0.34	i	i	i	16*
Cc1onc(-c2c(F)cccc2Cl)c1C(O)c1ccc(F)cc1 (stereo not given)	i	-4.4*	i	i	i	i
Cc1nc2cc(NC(=O)N3CCCC3)ccc2n1C	i	-0.24	i	i	i	i
COc1ccc(Nc2nc(-c3cccs3)nc3ccccc23)cc1S(=O)(=O)N1CCOCC1	i	1.1	i	i	i	i
CCOC(=O)C1(CCCc2ccccc2)CCN(C(=O)c2cc(C)nn2CC)CC1	i	0.23	i	i	i	i
CCc1ccc(N2CCN(C(=O)N3CCOCC3)CC2)cc1	i	0.05	i	i	i	i
NC(=O)c1c(NC(=O)c2ccc(S(=O)(=O)N3CCOCC3)cc2)sc2c1CCCCC2	i	0.85	i	i	i	i
O=C(N/N=C\c1ccc(Cl)s1)C1COc2ccccc2O1 (stereo not given)	i	0.69	70*	i	i	i
NC(=O)N=Nc1c(O)[nH]c2c(Br)cc(Br)cc12	i	-0.82	i	i	i	11*
CC(=O)N(C)c1ccc(NS(=O)(=O)c2cc(Cl)ccc2Cl)cc1	i	-0.14	i	i	i	i
Cc1csc2c(N3CCN(C(=S)Nc4ccc(F)cc4F)CC3)ncnc12	i	0.65	124*	i	i	i
CCN(CC)CCCOc1ccc(Cl)c(Cl)c1	i	1.4	46*	i	i	24*
O=C(CN1C(=O)c2ccccc2C1=O)NCC1CCCO1 (stereo not given)	i	0.42	i	i	i	i
CN(C)c1nnc(-c2ccc(Cl)cc2)o1	i	0.3	i	i	i	i
CCCCCCCn1c2c(c(=N)c3ccccc31)CCC2	i	-6.7*	i	i	i	i
CC(C)N(Cc1ccccc1)S(=O)(=O)c1cccs1	i	-4.8*	i	i	i	i

Screening results (PubChem)
